From ChEMBL document CHEMBL2150971, “Selective depletion of mutant p53 by cancer chemopreventive isothiocyanates and their structure-activity relationships” (J Med Chem, 2011)
Calls of active or inactive are those of the source. No cut-off for these calls is given here.

What was measured:
[1] = test system: Cellular tumor antigen p53 (Homo sapiens), P04637 [G245C]; experiment: Induction of conformational changes in p53 G245C mutant in human NCI-H596 cells at 60 uM incubated for 1 hr at 32 degC by tryptophan fluorescence emission spectroscopy; format: cell-based
Outline: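 6 µM purified G245C p53 DNA-binding domain incubated 1 h at 32 °C alone, with DMSO or 60 µM agent; intrinsic fluorescence emission 285–400 nm, excitation 280 nm, slit 5 nm, 3 scans averaged.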

[2] = test system: Cellular tumor antigen p53 (Homo sapiens), P04637 [G245C]; experiment: Induction of p53 G245C mutant depletion in human NCI-H596 cells at 20 uM by immunoblot analysis; format: cell-based
[3] = test system: Cellular tumor antigen p53 (Homo sapiens), P04637 [R280K]; experiment: Induction of p53 R280K mutant depletion in human MDA-MB-231 cells at 10 uM by immunoblot analysis; format: cell-based
Outline: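 MDA-MB-231 cells treated with 10 µM for 24 h; whole-cell lysates immunoblotted for p53 (DO-1) with β-actin loading control, ECL.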

[4] = test system: Cellular tumor antigen p53 (Homo sapiens), P04637 [G245C]; experiment: Induction of covalent cysteine modification at p53 G245C mutant in human NCI-H596 cells at 100 uM incubated for 1 hr by monochlorobimane fluorometric assay; format: cell-based
MDA-MB-231 [5] = experiment: Induction of apoptosis in human MDA-MB-231 cells expressing p53 R280K mutant at 10 uM incubated for 24 hrs by FITC/Annexin-V staining method; format: functional, cell-based
Outline: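 MDA-MB-231 cells at 40–50% confluency treated with DMSO or 10 µM in DMSO for 24 h; washed in cold PBS, stained with FITC-Annexin V and propidium iodide, analysed by flow cytometry; early apoptotic (Annexin V+/PI−) fraction; mean ± SD of three experiments, unequal-variance two-sample t-test.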

[6] = test system: Cellular tumor antigen p53 (Homo sapiens), P04637 [G245C]; experiment: Induction of p53 G245C mutant depletion in human NCI-H596 cells at 60 uM after 2 hrs by immunoblot analysis; format: cell-based
Outline: (§1)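 H596 cells (G245C p53), maintained in DMEM or RPMI-1640 with 10% FBS, treated either at 15 µM for varying times up to 24 h or at varying concentrations (10–60 µM) for 2 h; whole-cell lysates, equal protein on SDS gels, PVDF, blotted with p53 DO-1 and β-actin antibodies, ECL.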

[7] = test system: Cellular tumor antigen p53 (Homo sapiens), P04637 [G245C]; experiment: Induction of p53 G245C mutant depletion in human NCI-H596 cells at 15 uM up to 24 hrs by immunoblot analysis; format: cell-based; outline: as §1
[8] = test system: Cellular tumor antigen p53 (Homo sapiens), P04637 [G245C]; experiment: Induction of p53 G245C mutant depletion in human NCI-H596 cells at 40 uM incubated for 2 hrs by immunoblot analysis; format: cell-based; outline: as §1
[9] = test system: Cellular tumor antigen p53 (Homo sapiens), P04637 [G245C]; experiment: Induction of p53 G245C mutant depletion in human NCI-H596 cells at 10 uM incubated for 2 hrs by immunoblot analysis; format: cell-based; outline: as §1
[10] = test system: Cellular tumor antigen p53 (Homo sapiens), P04637 [G245C]; experiment: Induction of p53 G245C mutant depletion in human NCI-H596 cells at 20 uM incubated for 2 hrs by immunoblot analysis; format: cell-based; outline: as §1
NCI-H596 [11] = experiment: Effect on p53 mRNA expression in human NCI-H596 cells at 15 uM incubated for 2 to 6 hrs by RT-PCR; format: functional, cell-based
Outline: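 H596 cells exposed to 15 µM for 2, 4 and 6 h, vehicle DMSO; total RNA extracted, one-step RT-PCR for p53 and β-actin mRNA.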

NCI-H596 [12] = experiment: Effect on Bax protein expression in human NCI-H596 cells by immunoblot analysis; format: functional, cell-based
Outline: (§2)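 H596 lung cancer cells treated with 15 µM; whole-cell lysates in HEPES pH 7.4/Triton X-100 lysis buffer with protease and phosphatase inhibitors; equal protein resolved on 4–12% Bis-Tris gels, transferred to PVDF, immunoblotted; ECL detection.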

SW480 = experiment: Induction of apoptosis in human SW480 cells expressing p53 R273H mutant assessed as caspase-3 activation incubated for 24 hrs; format: functional, cell-based
Outline: (§3)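 Cells treated with DMSO or drug for 24 h, lysed in ice-cold kit buffer; 100–200 µg protein incubated with Ac-DEVD-p-nitroaniline at 37 °C for 2–4 h; p-nitroanilide read at 405 nm; mean ± SD of three independent experiments.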

H1299 [13] = experiment: Induction of non-temperature sensitive p53 175H mutant depletion in human H1299 cells at 15 uM incubated for 24 hrs at 32.5 degC by immunoblot analysis; format: cell-based
[14] = molecular target: Cellular tumor antigen p53 (Homo sapiens) (UniProt P04637); experiment: Induction of p53 depletion in human MCF7 cells at 20 uM incubated for 2 to 24 hrs by immunoblot analysis; format: cell-based
Outline: (§4)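 Wild-type p53 lines HCT116, A549 and MCF-7 treated with 20 µM for 2, 4, 8 and 24 h; lysates immunoblotted for p53 (DO-1) and β-actin, ECL.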

A549 = experiment: Induction of apoptosis in human A549 cells expressing wild type p53 assessed as caspase-3 activation incubated for 24 hrs; format: functional, cell-based; outline: as §3
[15] = test system: Cellular tumor antigen p53 (Homo sapiens), P04637 [P151S]; experiment: Induction of p53 P151S mutant depletion in human SCC4 cells at 15 uM by immunoblot analysis; format: cell-based; conditions: SCC-4, TDE = time-dependent effect
Outline: (§5)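 Mutant-p53 lines SCC-4, MDA-MB-468 and MDA-MB-231 exposed to 15 µM for a time course; lysates immunoblotted with p53 DO-1 and β-actin antibodies, ECL detection.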

[16] = molecular target: Cellular tumor antigen p53 (Homo sapiens) (UniProt P04637); experiment: Induction of p53 depletion in human MCF10A cells at 15 uM incubated for 2 to 24 hrs by immunoblot analysis; format: cell-based; conditions: MCF-10A
Outline: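 MCF-10A normal mammary epithelial cells treated with 15 µM for 2, 4, 8 and 24 h; lysates immunoblotted for p53 (DO-1) and β-actin, ECL.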

H1299 [17] = experiment: Induction of non-temperature sensitive p53 175H mutant depletion in human H1299 cells at 15 uM incubated for 24 hrs at 37 degC by immunoblot analysis; format: cell-based
MDA-MB-231 [18] = experiment: Induction of apoptosis in human MDA-MB-231 cells expressing p53 R280K mutant assessed as caspase-3 activation incubated for 24 hrs; format: functional, cell-based; outline: as §3
[19] = test system: Cellular tumor antigen p53 (Homo sapiens), P04637 [R273H]; experiment: Induction of p53 R273H mutant depletion in human SW480 cells at 10 uM by immunoblot analysis; format: cell-based; conditions: TDE = time-dependent effect
Outline: (§6)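 DU145 and SW480 cells exposed to 10 µM for a time course; lysates immunoblotted with p53 DO-1 and β-actin antibodies, ECL detection.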

[20] = test system: Cellular tumor antigen p53 (Homo sapiens), P04637 [R273H]; experiment: Induction of p53 R273H mutant depletion in human MDA-MB-468 cells at 15 uM by immunoblot analysis; format: cell-based; conditions: TDE = time-dependent effect; outline: as §5
DU-145 = experiment: Induction of p53 […] mutant depletion in human DU145 cells at 10 uM by immunoblot analysis; format: cell-based; conditions: TDE = time-dependent effect; outline: as §6
MCF7 = experiment: Induction of apoptosis in human MCF7 cells expressing wild type p53 assessed as caspase-3 activation incubated for 24 hrs; format: functional, cell-based; outline: as §3
[21] = test system: Cellular tumor antigen p53 (Homo sapiens), P04637 [R280K]; experiment: Induction of p53 R280K mutant depletion in human MDA-MB-231 cells at 15 uM by immunoblot analysis; format: cell-based; conditions: TDE = time-dependent effect; outline: as §5
H1299 [22] = experiment: Induction of temperature sensitive p53 143A mutant depletion in human H1299 cells at 15 uM incubated for 24 hrs at 37 degC by immunoblot analysis; format: cell-based
NCI-H596 [23] = experiment: Effect on JNK protein expression in human NCI-H596 cells by immunoblot analysis; format: functional, cell-based; outline: as §2
HCT-116 = experiment: Induction of apoptosis in human HCT116 cells expressing wild type p53 assessed as caspase-3 activation incubated for 24 hrs; format: functional, cell-based; outline: as §3
[24] = test system: Cellular tumor antigen p53 (Homo sapiens), P04637 [G245C]; experiment: Induction of p53 G245C mutant depletion in human NCI-H596 cells at 15 uM by immunoblot analysis; format: cell-based; conditions: TDE = time-dependent effect; outline: as §1
NCI-H596 [25] = experiment: Effect on DR5 protein expression in human NCI-H596 cells by immunoblot analysis; format: functional, cell-based; outline: as §2
[26] = test system: Cellular tumor antigen p53 (Homo sapiens), P04637 [G245C]; experiment: Induction of p53 G245C mutant depletion in human NCI-H596 cells incubated for 2 to 6 hrs by immunoblot analysis; format: cell-based; outline: as §1
[27] = molecular target: Cellular tumor antigen p53 (Homo sapiens) (UniProt P04637); experiment: Induction of p53 depletion in human A549 cells at 20 uM incubated for 2 to 24 hrs by immunoblot analysis; format: cell-based; outline: as §4
NCI-H596 [28] = experiment: Effect on HSP90 protein expression in human NCI-H596 cells by immunoblot analysis; format: functional, cell-based; outline: as §2
NCI-H596 [29] = experiment: Induction of apoptosis in human NCI-H596 cells expressing p53 G245C mutant assessed as caspase-3 activation incubated for 24 hrs; format: functional, cell-based; outline: as §3
[30] = molecular target: Cellular tumor antigen p53 (Homo sapiens) (UniProt P04637); experiment: Induction of p53 activation in human MCF7 cells at 20 uM incubated for 24 hrs by immunoblot analysis; format: cell-based; outline: as §4
MDA-MB-468 = experiment: Induction of apoptosis in human MDA-MB-468 cells expressing p53 R273H mutant assessed as caspase-3 activation incubated for 24 hrs; format: functional, cell-based; outline: as §3
[31] = molecular target: Cellular tumor antigen p53 (Homo sapiens) (UniProt P04637); experiment: Induction of p53 depletion in human HCT116 cells at 20 uM incubated for 2 to 24 hrs by immunoblot analysis; format: cell-based; conditions: HCT-116; outline: as §4
H1299 [32] = experiment: Induction of temperature sensitive p53 143A mutant depletion in human H1299 cells at 15 uM incubated for 24 hrs at 32.5 degC by immunoblot analysis; format: cell-based

## S=C=NCc1ccc(Oc2ccccc2)cc1
[1]
  Activity: Active
[2]
  Activity: Active
[3]
  Activity: Active

## S=C=NCC1CCCCC1
[4]
  Activity: inactive
MDA-MB-231 [5]
  Activity: inactive
[2]
  Activity: inactive
[3]
  Activity: inactive

## S=C=NCCCCCCc1ccccc1
[2]
  Activity: Active
[3]
  Activity: Active

## S=C=NCC(c1ccccc1)c1ccccc1
[4]
  Activity: Active
MDA-MB-231 [5]
  Activity: Active
[2]
  Activity: Active
[3]
  Activity: Active

## C[C@@H](N=C=S)c1ccccc1
[1]
  Activity: Active
[2]
  Activity: inactive
[3]
  Activity: inactive

## CNCCc1ccccc1
[6]
  Activity: inactive
[2]
  Activity: inactive
[7]
  Activity: inactive

## S=C=NCCCCCc1ccccc1
[2]
  Activity: Active
[3]
  Activity: Active

## COc1ccc(CN=C=S)cc1
[4]
  Activity: Active
[2]
  Activity: Active
[3]
  Activity: Active

## S=C=NCCCc1ccccc1
[4]
  Activity: Active
MDA-MB-231 [5]
  Activity: Active
[2]
  Activity: Active
[3]
  Activity: Active

## C[S+]([O-])CCCCN=C=S (centres undefined)
[8]
  Activity: inactive
[1]
  Activity: inactive
[4]
  Activity: inactive
MDA-MB-231 [5]
  Activity: inactive
[2]
  Activity: inactive
[3]
  Activity: inactive

## S=C=NCc1ccc(Cl)cc1
[4]
  Activity: Active
[2]
  Activity: Active
[3]
  Activity: Active

## S=C=NC(c1ccccc1)(c1ccccc1)c1ccccc1
[4]
  Activity: inactive
MDA-MB-231 [5]
  Activity: inactive
[2]
  Activity: inactive
[3]
  Activity: inactive

## C=CCN=C=S
[8]
  Activity: inactive
[4]
  Activity: inactive
[2]
  Activity: inactive
[3]
  Activity: inactive

## S=C=Nc1ccccc1
[4]
  Activity: inactive
[2]
  Activity: inactive
[3]
  Activity: inactive

## S=C=NCCCCc1ccccc1
MDA-MB-231 [5]
  Activity: Active
[2]
  Activity: Active
[3]
  Activity: Active

## S=C=NCc1ccccc1
[1]
  Activity: Active
[9]
  Activity: Active
[4]
  Activity: Active
MDA-MB-231 [5]
  Activity: Active
[2]
  Activity: Active
[3]
  Activity: Active
[10]
  Activity: Active

## S=C=NCCc1ccccc1
NCI-H596 [11]
  Activity: inactive
NCI-H596 [12]
  Activity: inactive
SW480
  Activity: Active
H1299 [13]
  Activity: Active
[14]
  Activity: inactive
A549
  Activity: inactive
[15]
  Activity: tde
[16]
  Activity: inactive
H1299 [17]
  Activity: Active
MDA-MB-231 [18]
  Activity: Active
[19]
  Activity: tde
[20]
  Activity: tde
DU-145
  Activity: tde
MCF7
  Activity: inactive
[21]
  Activity: tde
H1299 [22]
  Activity: Active
NCI-H596 [23]
  Activity: inactive
HCT-116
  Activity: inactive
[24]
  Activity: tde
NCI-H596 [25]
  Activity: inactive
[4]
  Activity: Active
[26]
  Activity: Dose-dependent effect
[27]
  Activity: inactive
NCI-H596 [28]
  Activity: inactive
NCI-H596 [29]
  Activity: Active
[2]
  Activity: Active
[30]
  Activity: Active
MDA-MB-468
  Activity: Active
[3]
  Activity: Active
[31]
  Activity: inactive
H1299 [32]
  Activity: inactive
